Active and inactive are the calls of the source. The calls are words filed in the database; no cut-off is given here.
Tests used:
[1] = system: SH-SY5Y; assay: Neuroprotective activity against 6-OHDA-induced toxicity in human SH-SY5Y cells assessed as LDH release at 5 uM pretreated for 30 mins followed by 6-OHDA challenge and measured after 24 hrs by cytotox-onetm homogeneous membrane integrity assay (reference value: 135%); assay type: functional
[2] = Apparent permeability in Sprague-Dawley rat ileum at 50 uM measured after 20 mins LC-MS/MS analysis; assay type: ADME, tissue-based
[3] = system: SH-SY5Y; assay: Neuroprotective activity against 6-OHDA-induced toxicity in human SH-SY5Y cells assessed as reduction in propidium iodide positive cells at 5 uM pretreated for 30 mins followed by 6-OHDA challenge and measured after 24 hrs by propidium iodide staining-based flow cytometric analysis relative to 6-OHDA; assay type: functional
Outline: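 SH-SY5Y cells were grown in Advanced DMEM with 10% FBS at 37 °C, 5% CO2 to 80% confluence, then switched to serum-depleted medium. Compound (5 μM, from a 20 mM DMSO stock) was added 30 min before 6-OHDA (100 μM). After 24 h, PI staining was read by flow cytometry. Runs were n ≥ 2, each in duplicate, with one-way ANOVA and Bonferroni.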

[4] = system: SH-SY5Y; assay: Cytotoxicity against human SH-SY5Y cells assessed as reduction in cell viability at 5 to 10 uM measured after 24 hrs by MTS assay; assay type: cell-based
Outline: (§1)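 SH-SY5Y human neuroblastoma cells grown in Advanced DMEM with 10% FBS at 37 °C, 5% CO2, and switched to serum-depleted medium before treatment. Compounds (20 mM DMSO stocks) were applied at 5, 10 or 50 μM for 24 h. Viability read by MTS assay.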

[5] = Cytotoxicity against human SH-SY5Y cells assessed as cell viability at 50 uM measured after 24 hrs by MTS assay relative to control; assay type: cell-based; details: read-out: Activity; outline: as §1
[6] = system: Mus musculus; assay: Antidepressant-like activity in Swiss mouse assessed as reduction in immobility time at 1 to 30 mg/kg, ip administered as single dose for 30 mins prior to testing measured for last 4 mins of 6 mins test by tail suspension test; assay type: functional, organism-based
[7] = Apparent permeability across absorptive direction in Sprague-Dawley rat ileum at 50 uM measured after 20 mins LC-MS/MS analysis; assay type: ADME, tissue-based
[8] = system: Mus musculus; assay: Antianxiety activity in Swiss mouse assessed as increase in time spent in open arm entries at 3 mg/kg, ip measured after 30 mins and monitored for 5 mins by elevated plus maze test relative to control; assay type: functional
[9] = system: Mus musculus; assay: Ex vivo inhibition of MAOA in Swiss mouse brain homogenates assessed as residual activity at 60 mg/kg, ip measured after 30 mins using 5-HT as substrate by amplex red reagent-based horseradish peroxidase-coupled fluorescence assay relative to control; assay type: functional
Outline: (§2)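 Male Swiss mice (n = 3 per group) received 60 mg/kg ip in 0.9% saline, or saline alone, 30 min before brain homogenate preparation. […] Residual activity reported as mean ± SD, n = 1 in triplicate.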

[10] = system: Mus musculus; assay: Ex vivo inhibition of MAOA in Swiss mouse brain homogenates assessed as residual activity at 30 mg/kg, po administered via gavage measured after 90 mins using 5-HT as substrate by amplex red reagent-based horseradish peroxidase-coupled fluorescence assay relative to control; assay type: functional
[11] = system: Mus musculus; assay: Ex vivo inhibition of MAOA in ip dosed Swiss mouse brain homogenates measured after 30 mins using 5-HT as substrate by amplex red reagent-based horseradish peroxidase-coupled fluorescence assay; assay type: functional
[12] = Toxicity in Swiss mouse assessed as change in behavior at 0.3 mg/kg, ip administered once daily for 10 days measured during compound dosing; assay type: organism-based; details: in vivo, 240 h
[13] = Apparent permeability across eliminatory direction in Sprague-Dawley rat ileum at 50 uM measured after 20 mins LC-MS/MS analysis; assay type: ADME, tissue-based
[14] = system: Mus musculus; assay: Antianxiety activity in Swiss mouse at 0.3 mg/kg, ip […] and monitored for 5 mins by elevated plus maze test; assay type: functional, organism-based
[15] = target: T1, Amine oxidase [flavin-containing] A (Mus musculus, UniProt Q64133); assay: Inhibition of MAOA in Swiss mouse brain homogenates assessed as residual activity at 50 uM using 5-HT as substrate preincubated for 10 mins followed by substrate addition by amplex red reagent-based horseradish peroxidase-coupled fluorescence assay relative to control; assay type: tissue-based; details: read-out: Activity
T1 sequence (Q64133 whole entry): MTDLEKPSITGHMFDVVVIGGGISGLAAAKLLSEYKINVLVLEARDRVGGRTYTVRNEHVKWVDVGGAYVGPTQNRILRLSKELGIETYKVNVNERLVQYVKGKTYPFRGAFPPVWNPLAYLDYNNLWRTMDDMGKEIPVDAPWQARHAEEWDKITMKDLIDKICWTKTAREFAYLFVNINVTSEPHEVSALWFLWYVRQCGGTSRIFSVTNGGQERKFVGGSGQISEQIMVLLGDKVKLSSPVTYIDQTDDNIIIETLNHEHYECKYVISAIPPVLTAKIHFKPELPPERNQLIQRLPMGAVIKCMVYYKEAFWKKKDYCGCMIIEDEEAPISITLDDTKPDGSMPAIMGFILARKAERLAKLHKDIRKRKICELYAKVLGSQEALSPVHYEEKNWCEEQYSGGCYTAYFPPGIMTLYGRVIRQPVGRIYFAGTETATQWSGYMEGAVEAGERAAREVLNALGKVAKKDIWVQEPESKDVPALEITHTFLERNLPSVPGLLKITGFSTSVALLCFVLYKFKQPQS

[16] = system: Mus musculus; assay: Ex vivo inhibition of MAOA in Swiss mouse brain homogenates assessed as residual activity at 0.3 mg/kg, ip measured after 30 mins using 5-HT as substrate by amplex red reagent-based horseradish peroxidase-coupled fluorescence assay relative to control; assay type: functional
[17] = system: Mus musculus; assay: Antidepressant-like activity in Swiss mouse assessed as reduction in immobility time at 0.3 mg/kg, ip administered once daily for 10 days measured for last 4 mins of 6 mins test at 30 mins post-last dose test by tail suspension test; assay type: functional, organism-based
Outline: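 Male Swiss mice injected ip daily with 0.3 mg/kg in 0.9% saline for 10 days (n = 10; saline controls n = 8). Tail suspension test on day 10, 30 min after the injection. Immobility time reported as mean ± SEM and compared by unpaired t-test.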

[18] = system: Mus musculus; assay: Ex vivo inhibition of MAOA/MAOB in Swiss mouse brain homogenates assessed as residual activity at 60 mg/kg, ip measured after 30 mins using p-tyramine as substrate by amplex red reagent-based horseradish peroxidase-coupled fluorescence assay relative to control; assay type: functional; outline: as §2
[19] = system: Mus musculus; assay: Ex vivo inhibition of MAOA in Swiss mouse brain homogenates assessed as residual activity at 0.3 mg/kg, ip administered once daily for 10 days measured 30 mins post-last dose using 5-HT as substrate by amplex red reagent-based horseradish peroxidase-coupled fluorescence assay relative to control; assay type: functional
[20] = Photoisomerization of the compound in D2O incubated for 7 days under sunlight by NMR analysis
[21] = system: Mus musculus; assay: Effect on spontaneous locomotor activity in Swiss mouse assessed as change in number of light beam crossings at 3 mg/kg, ip measured after 30 mins and monitored for 5 mins; assay type: ADME, organism-based; details: in vivo
[22] = system: Mus musculus; assay: Antianxiety activity in Swiss mouse assessed as increase in open arm entries at 3 mg/kg, ip measured after 30 mins and monitored for 5 mins by elevated plus maze test relative to control; assay type: functional
[23] = Toxicity in Swiss mouse assessed as change in body weight at 0.3 mg/kg, ip administered once daily for 10 days measured during compound dosing; assay type: organism-based; details: in vivo, 240 h
[24] = Thermodynamic solubility of the compound in pH 7.4 phosphate buffered saline assessed per […] at 7 to 9 mg incubated for 24 hrs under shaking condition by HPLC analysis; assay type: physicochemical; details: in vitro, pH 7.4, 24 h
[25] = Chemical stability of the compound in D2O measured incubated for >1 year at room temperature under dark condition by NMR analysis; assay type: physicochemical
[26] = system: Mus musculus; assay: Effect on spontaneous locomotor activity in Swiss mouse assessed as change in number of light beam crossings at 0.3 mg/kg, ip administered […] and monitored for 5 mins; assay type: ADME, organism-based; details: in vivo

In the case of `C#CCN1CCC(/C=C/c2ccc(C(F)(F)F)cc2)CC1.Cl`, the Activity [1] was 87%, the Papp [2] was “Impermeable” and the “fold change (FC)” value [3] was 0.65. The Activity [4] was “Non-Toxic” and the viability at 24 h, 50 µM [5] was > 80%.
For `C#CCN1CCC(/C=C\c2cccc(F)c2)CC1.Cl`, the Activity [6] was “inactive”, the Papp A→B at 20 min, 50 µM [7] was 10.8 ×10⁻⁶ cm/s and the “fold change (FC)” value [8] was 2.1. The Activity [9] was 1.6%, the Activity [10] was 45.3% and the inhibition [11] was “Dose-dependent effect”. The ED50 ([11]; 0.5 h) was 0.43 mg/kg, the Activity [12] was “Non-Toxic” and the Papp at 20 min, 50 µM [13] was 35.4 ×10⁻⁶ cm/s. For the same compound, the Activity [14] was “inactive”, the activity at 50 µM [15] was -1.3% and the Activity [16] was 67.8%. The Activity [17] was “Active”, the Activity [4] was “Non-Toxic” and the Activity [18] was 14.2%. For the same compound, the viability at 24 h, 50 µM [5] was > 80%, the Activity [19] was 9.5% and the Drug metabolism [20] was “Metabolite not detected”. For the same compound, the Activity [21] was “Non-Toxic”, the “fold change (FC)” value [22] was 2 and the Activity [23] was “Non-Toxic”. The Therm solubility [24] was ≥ 34.4 mg/mL, the Stability [25] was “Stable” and the Activity [26] was “Non-Toxic”.
